Diaphorase act = activates diaphorase or chemically reduces, flagging diaphorase assay artifacts; Diaphorase/resazurin coupled assay, resorufin fluorescence, 16 min; stronger effect = higher value; 1 = vehicle wells, 0 = NADH-free wells; activation factor at 20 µM; actives 0.005% (n = 190,000);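 active = diaphorase activity raised at least twofold by the compound at 20 µM; inactive = activation factor below 2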
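Assay system: Purified diaphorase enzyme from Clostridium kluyveri | Amount: Enzyme 0.07 U/mL final | Dosing: Compound 20 µM once, DMSO 1% | Timing: 16 min reaction at room temperature | Detection: Fluorescence, excitation 544 nm and emission 590 nm | Evaluation: Higher resorufin formation from activation or reduction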
14-3-3 Bad PPI = disrupts binding of bovine 14-3-3 zeta to phospho-Bad peptide; actives 0.71% (n = 220,000); inhibition, % at 21.7 µM; TR-FRET 14-3-3zeta/Dy647-pBad peptide displacement, 1 h; AID 781; P63103;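 active = inhibition above about 70%, limit read from the data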;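 also: 0% = full 14-3-3 plus peptide FRET controls and 100% = background without 14-3-3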
NCF1 inh = inhibitors of human p47phox binding | P14598 | p47phox/p22phox peptide binding, fluorescence polarization, 2 h | inhibition, % at 24.7 µM | actives 0.53% (n = 220,000);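 also: 0% = p47phox with labelled peptide and 100% = labelled peptide alone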
Hck-Nef inh = blocks Nef-activated human Hck kinase. P08631. actives 0.68% (n = 220,000). inhibition, % at 20 µM. Recombinant Hck-YEEI plus Nef, Z-Lyte FRET kinase assay;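 active = Hck-Nef kinase inhibition above about 50%, limit read from the data; inactive = inhibition below that limit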;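 also: 0% = DMSO with Hck plus Nef and 100% = Hck alone without Nef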
eIF4E 4G PPI = inhibitors of eIF4E and eIF4G interaction in translation initiation; actives 0.37% (n = 220,000); inhibition, % at 21.7 µM; TR-FRET eIF4E-eIF4GI(517-606) binding, 2 h; P63073+Q04637;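 also: 0% = full FRET control wells and 100% = background wells lacking eIF4GI fragment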
Starred values were filed as active, the others as inactive; nt = no result shown; + = active, no number; [ ] = remark or other dose. In the library only some 2% were active in any assay of this set; here they are far more common.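 The calls were made as follows, unless noted: active = inhibition above about 30% (limit read from the data); inactive = the rest.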

SMILES | Diaphorase act | 14-3-3 Bad PPI | NCF1 inh | Hck-Nef inh | eIF4E 4G PPI
CC(NC(=O)c1ccccc1)c1nc2ccccc2n1Cc1ccccc1F (configuration not stated) | 1 | 3 | -15 | 0 | 1
Nc1ccccc1N=c1ssnc1Cl | 1.1 | 25 | 14 | 19 | 12
C[C@H](N)c1nnc(SCC(N)=O)o1 | nt | 1 | 6 | 18 | -3
CC1(C)Cc2c(c(-c3ccco3)nc3sc4c(NCCCO)ncnc4c23)CO1 | nt | 1 | -18 | 5 | -3
COC(=O)c1sc(C(C)(C)C)cc1CSc1ccccc1 | nt | -3 | -7 | 2 | -2
O=C(COc1ccccc1C(=O)c1cnn(-c2ccccc2)c1)Nc1ccccc1 | 0.7 | 84*[fluorescence artefact?] | 2 | 0 | 0
c1ccc(N2CCN(C3CCSC3)CC2)cc1 (configuration not stated) | 0.9 | 71* | -4 | -2 | -1
Cc1ccc(OCC(=O)Nc2sc3c(c2C#N)CC(C)(C)NC3(C)C)cc1 | 0.9 | -4 | -8 | 22 | 2
CC(C)C(c1nnnn1C(C)(C)C)N1CCOCC1 (configuration not stated) | 0.9 | 71* | -16 | 0 | 3
N/C(Cc1nc(-c2ccc(Cl)cc2)cs1)=N/O | nt | -1 | -3 | 7 | 5
COC(=O)COc1ccc(/C=N/NC(=O)c2ccc(N(Cc3ccccc3)S(C)(=O)=O)cc2)cc1 | 0.9 | -11 | 55* | -1 | 4
Cn1c(N)c(C(=O)COC(=O)C2=NNC(=O)CC2)c(=O)n(C)c1=O | nt | -3 | -15 | 2 | 4
O=C(c1ccccc1F)N1CCN(CC2CC3C=CC2C3)CC1 (configuration not stated) | 0.9 | 81* | 0 | 0 | 20
O=C(OCn1nnc2ccccc2c1=O)c1ccco1 | 0.9 | 1 | -7 | 1 | -8
COc1ccccc1C(=O)N=Nc1c(O)[nH]c2ccc([N+](=O)[O-])cc12 | 1 | 29 | 3 | 33 | 10
Fc1ccc(-c2nc3c(-c4ccc(Cl)cc4)cnn3cc2CCN2CCOCC2)cc1 | 0.9 | -5 | -11 | 16 | -1
O=C(CN1CCOCC1)Nc1scc2c1c(=O)oc1ccccc12 | nt | 7 | 9 | 27 | -4
COc1ccc(NC(=O)Cn2nnc(-c3ccccc3F)n2)cc1 | 0.9 | -9 | 54* | 1 | 11
CCOC(=O)c1sc(N=NC2=C(O)CCCC2=O)c(C(=O)OCC)c1C | 0.8 | -26 | 7 | 51* | 4
COc1ccccc1-c1noc(-c2ccccc2C(=O)NCc2ccco2)n1 | 0.9 | -8 | -4 | -18 | -12
O=C(CSc1nc2ccccc2c(=O)n1Cc1ccco1)NCc1ccco1 | 0.9 | 88*[fluorescence artefact?] | -7 | 7 | 10
Cn1c(-c2ccc3c(c2)OCO3)cnc1NCc1ccc(Cl)cc1 | 0.9 | 77* | -8 | -1 | -3
CC(CN1CCN(Cc2ccccc2)CC1)OC(=O)c1ccco1 (configuration not stated) | nt | 1 | 1 | 4 | -8
Cc1ccc(Nc2nc(-c3ccc(S(=O)(=O)N4CCCC4)cc3)cs2)cc1C | 0.9 | 86* | -25 | 1 | -11
O=C(CN(CCc1ccccc1)S(=O)(=O)c1ccc(Cl)cc1)N/N=C/c1ccccc1C(=O)O | 0.8 | 6 | 1 | 15 | 0
SMILES | Diaphorase act | 14-3-3 Bad PPI | NCF1 inh | Hck-Nef inh | eIF4E 4G PPI
CCCCn1c(SCC(=O)NCc2ccco2)nc2ccccc2c1=O | 0.8 | -15 | -20 | 2 | -5
COc1cc(/C=C/C(=O)OC(C)C(=O)Nc2c(C)n(C)n(-c3ccccc3)c2=O)ccc1OCC#N (configuration not stated) | 1 | 14 | -1 | -2 | 2
Cc1ccc2cc3c(N)c4c(C)ccc(C)c4nc3nc2c1 | 1.2 | -9 | 31* | 26 | 4
COc1ccc(S(=O)(=O)Nc2cc(Sc3ncn[nH]3)c(O)c3ccccc23)cc1 | 0.8 | 87*[fluorescence artefact?] | 16 | 22 | 46*[fluorescence artefact?]
O=C(O)CCC(=O)NN1C(=O)c2ccccc2NC1c1ccc(F)cc1 (configuration not stated) | nt | 5 | 6 | 4 | -10
C=C(C)CCOC(=O)C(CC(=O)O)NCc1ccco1 (configuration not stated) | nt | 15 | 2 | 3 | 12
S=c1[nH]nc(-c2ccccn2)n1/N=C/c1ccc(-c2ccccc2Cl)o1 | 0.8 | -15 | 8 | 76* | -1
C=CCn1c(SCc2nc3ccccc3c(=O)[nH]2)nc2scc(C3CC3)c2c1=O | nt | 10 | -62 | -1 | -5
Cc1ccc(C(=O)OCC(=O)Nc2ccccc2C(F)(F)F)cc1S(=O)(=O)N1CCOCC1 | 1 | 5 | -12 | 1 | -3
COc1ccccc1/C=C/C(=O)Nc1cccc(S(=O)(=O)NC2=NCCCCC2)c1 | 0.8 | -1 | -10 | -19 | 1
CN1CCCN(Cc2ccccc2C(F)(F)F)CC1 | 0.8 | 81* | 7 | -6 | 94*
O=C(N/N=C/c1ccc(Br)s1)c1ccc([N+](=O)[O-])cc1 | 1.1 | 71* | 5 | 0 | 16
COc1ccc(C2CCN(Cc3cccnc3)CC2O)cc1 (configuration not stated) | 0.9 | 0 | -18 | -3 | -7
Cc1nc(NC(=O)c2ccccc2)sc1-c1csc(Nc2ccc(Cl)cc2Cl)n1 | 0.8 | 76*[fluorescence artefact?] | -22 | 0 | -20
Cn1c(=O)c2c(ncn2CCC(=O)N/N=C/c2cccnc2)n(C)c1=O | nt | -15 | -4 | 7 | -5
Clc1ccc(OCCCn2cncn2)cc1Cl | 1 | 86* | -1 | -1 | 93*[fluorescence artefact?]
COc1cc(C2NC(=O)C(C#N)=C(Nc3cccc(C)c3)S2)ccc1O (configuration not stated) | nt | -3 | -3 | -14 | 1
COc1ccc(N/N=C(\C#N)C(N)=O)cc1 | 1.1 | -11 | -35 | 3 | -7
O=C1C2=C(SCCS2)C(=O)N1CCCO | 1.1 | -6 | 72* | -2 | 1
CC(=O)Nc1ccccc1OCC(=O)NCCC1=CCCCC1 | 1 | -4 | -9 | 15 | -1
CCSc1nnc(-c2cc(Br)ccc2NC(C)=O)c(=O)[nH]1 | nt | 4 | -9 | 19 | 96*
COCCCC1CCN(C(=O)CCc2nnc(CCCCc3ccccc3)o2)CC1 | 0.9 | -6 | -3 | 22 | 0
CC1(c2nnc(-c3ccccc3)o2)CC(c2ccncc2)=NO1 (configuration not stated) | nt | 53 | 3 | 24 | 97*
COC(=O)c1cc2n3ccccc3c(C)c(-c3ccccc3)c-2c1C(=O)OC | 0.4 | -15 | 53* | 1 | 6
CCOC(=O)Nc1ccc(OCc2nnc3c4ccccc4c(C)nn23)cc1 | 1 | 9 | 14 | 7 | -3
CCN(CC)C1=NS(=O)(=O)c2cc([N+](=O)[O-])ccc21 | 0.9 | -1 | 56* | -6 | 5
